Source: ChEMBL document CHEMBL1153602, “Photochemical electrocyclisation of 3-vinylindoles to pyrido[2,3-a]-, pyrido[4,3-a]- and thieno[2,3-a]-carbazoles: design, synthesis, DNA binding and antitumor cell cytotoxicity” (2009)
The source made the active and inactive calls. The rule behind the calls is not given here.

Key:
[1] = system: Nucleic Acid; experiment: Binding affinity to pBS 117bp DNA by DnaseI footprinting assay; assay type: nucleic-acid assay
Procedure, shortened: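 Ligand and fragment were pre-incubated 15 min at 37 °C, then digested with DNase I at 0.001 unit/ml in 20 mM NaCl, 2 mM MgCl2, 2 mM MnCl2, pH 7.3. Products were resolved on a denaturing 8% polyacrylamide/8 M urea gel, with a G-track marker.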

[2] = system: HT-29; experiment: Cell cycle arrest in human HT-29 cells at 25 uM after 24 hrs using PI staining by flow cytometry
[3] = target: T1, DNA topoisomerase 1 (Homo sapiens) (UniProt P11387); experiment: Inhibition of human topoisomerase 1-mediated DNA relaxation assessed as lack of nicking form by agarose gel electrophoresis
T1 sequence (whole entry): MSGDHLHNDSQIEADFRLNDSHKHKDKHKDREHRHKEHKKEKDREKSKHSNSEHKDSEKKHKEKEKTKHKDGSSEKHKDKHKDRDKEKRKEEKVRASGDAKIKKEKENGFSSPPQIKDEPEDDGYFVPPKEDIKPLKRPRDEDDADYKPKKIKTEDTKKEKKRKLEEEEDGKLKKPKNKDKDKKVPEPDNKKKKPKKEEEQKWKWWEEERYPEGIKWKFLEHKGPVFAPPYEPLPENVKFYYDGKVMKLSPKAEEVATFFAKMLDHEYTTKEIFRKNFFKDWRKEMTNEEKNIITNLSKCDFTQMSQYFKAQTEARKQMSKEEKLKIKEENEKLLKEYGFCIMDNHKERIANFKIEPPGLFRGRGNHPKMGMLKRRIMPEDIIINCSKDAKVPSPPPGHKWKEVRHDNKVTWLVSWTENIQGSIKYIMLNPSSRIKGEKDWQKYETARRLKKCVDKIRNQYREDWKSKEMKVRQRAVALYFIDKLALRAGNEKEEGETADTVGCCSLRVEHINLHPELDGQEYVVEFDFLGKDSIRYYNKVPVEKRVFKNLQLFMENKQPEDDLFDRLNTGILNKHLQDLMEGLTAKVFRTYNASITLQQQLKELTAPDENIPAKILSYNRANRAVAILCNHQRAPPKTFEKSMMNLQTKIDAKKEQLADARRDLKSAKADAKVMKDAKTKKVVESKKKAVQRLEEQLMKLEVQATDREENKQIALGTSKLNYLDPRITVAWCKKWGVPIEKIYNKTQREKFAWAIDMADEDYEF
Procedure, shortened: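 Supercoiled pUC19 (130 ng) was pre-incubated with compound at graded concentrations, or 20 or 50 µM in the cleavage assay. Human topoisomerase I (4 units) was then added for 45 min at 37 °C in 50 mM Tris pH 7.8, 50 mM KCl, 10 mM MgCl2, 1 mM DTT, 1 mM EDTA, 1 mM ATP. Camptothecin (20 µM) served as control. Samples ran on 1% agarose for 2 h at 120 V in TBE, with ethidium bromide either post-stained (relaxation) or included in the gel (cleavage).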

[4] = system: UO-31; experiment: Growth inhibition of human UO31 cells after 48 hrs by sulforhodamine B protein assay; assay type: functional; settings: UO-31, 48 h
Procedure, shortened: (§1)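 NCI 60-cell-line screen. Dose–response used at least five concentrations in 10-fold dilutions with 48 h continuous drug exposure. Growth was estimated by sulforhodamine B protein staining. GI50 is the molar concentration giving 50% growth inhibition versus control.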

[5] = system: SK-MEL-5; experiment: Growth inhibition of human SK-MEL-5 cells after 48 hrs by sulforhodamine B protein assay; assay type: functional; settings: SK-MEL-5, 48 h; procedure, shortened: as §1
[6] = system: Calf thymus DNA; experiment: Binding affinity to calf thymus DNA assessed as change in melting temperature at a compound to DNA molar ratio of 0.5 by UV-vis spectroscopy; assay type: nucleic-acid assay; settings: Bos taurus
Procedure, shortened: (§2)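 UV absorbance of DNA at 260 nm recorded every minute from 20 to 100 °C, ramping 1 °C/min in a thermostated quartz cell. Tm is taken as the midpoint of the hyperchromic transition. ΔTm = Tm(DNA+drug) − Tm(DNA alone). Calf-thymus DNA or poly(dAdT)2 was used at DNA/drug ratios from 0.1 to 1.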

[7] = system: HT-29; experiment: Growth inhibition of human HT-29 cells by MTS assay; assay type: functional
Procedure, shortened: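 HT-29 cells, 3×10^3 per well, were seeded 24 h before treatment with compound at 1 nM–100 µM, run as 3 series of duplicate or triplicate points. After 72 h at 37 °C, MTS tetrazolium was added for 2 h and absorbance read at 492 nm. GC50 is the concentration halving cell number versus untreated control wells.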

[8] = system: Nucleic Acid; experiment: Binding affinity to poly(dA).poly(dT) duplex DNA assessed as change in thermal melting temperature at compound to DNA ratio of 0.1 by UV-vis spectroscopy; assay type: nucleic-acid assay
[9] = target: DNA topoisomerase 2-alpha (Homo sapiens) (UniProt P11388); experiment: Inhibition of human topoisomerase 2-mediated DNA relaxation assessed as double stranded break form by agarose gel electrophoresis
Procedure, shortened: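 Supercoiled pUC19 (130 ng) with compound at 20 or 50 µM, or etoposide as control, was incubated with human topoisomerase II (4 units) for 45 min at 37 °C in cleavage buffer. The reaction was stopped with 0.25% SDS plus proteinase K for 30 min at 50 °C. DNA forms were separated on 1% agarose containing ethidium bromide in TBE.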

[10] = system: Calf thymus DNA; experiment: Binding affinity to calf thymus DNA assessed as change in melting temperature at a compound to DNA molar ratio of 1 by UV-vis spectroscopy; assay type: nucleic-acid assay; settings: Bos taurus; procedure, shortened: as §2
[11] = system: Nucleic Acid; experiment: Binding affinity to poly(dA).poly(dT) duplex DNA assessed as change in thermal melting temperature at compound to DNA ratio of 0.5 by UV-vis spectroscopy; assay type: nucleic-acid assay
[12] = system: HT-29; experiment: Cell cycle arrest in human HT-29 cells assessed as accumulation at S phase at 10 uM after 24 hrs using PI staining by flow cytometry; assay type: functional
Procedure, shortened: (§3)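 HT-29 cells, 3×10^5 per sample in exponential growth, were exposed to graded drug concentrations for 24 h. Cells were then trypsinised, fixed in 70% ethanol and stained 30 min in the dark with propidium iodide (50 µg/ml) plus RNase (100 µg/ml). DNA content was measured by flow cytometry, quantifying cell-cycle phases and the sub-G1 fraction.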

[13] = system: Nucleic Acid; experiment: Binding affinity to poly(dA).poly(dT) duplex DNA assessed as change in thermal melting temperature at compound to DNA ratio of 0.25 by UV-vis spectroscopy; assay type: nucleic-acid assay
[14] = system: Nucleic Acid; experiment: Binding affinity to poly(dA).poly(dT) duplex DNA assessed as change in thermal melting temperature at compound to DNA ratio of 1 by UV-vis spectroscopy; assay type: nucleic-acid assay
[15] = system: HT-29; experiment: Cell cycle arrest in human HT-29 cells assessed as accumulation at G2/M phase at 25 uM after 24 hrs using PI staining by flow cytometry; assay type: functional, cell-based; procedure, shortened: as §3
[16] = system: Calf thymus DNA; experiment: Binding affinity to calf thymus DNA assessed as change in melting temperature at a compound to DNA molar ratio of 0.1 by UV-vis spectroscopy; assay type: nucleic-acid assay; settings: Bos taurus; procedure, shortened: as §2
[17] = system: HT-29; experiment: Growth inhibition of human HT-29 cells after 48 hrs by sulforhodamine B protein assay; assay type: functional; settings: HT-29, 48 h; procedure, shortened: as §1
[18] = system: Calf thymus DNA; experiment: Binding affinity to calf thymus DNA assessed as change in melting temperature at a compound to DNA molar ratio of 0.25 by UV-vis spectroscopy; assay type: nucleic-acid assay; settings: Bos taurus; procedure, shortened: as §2
[19] = system: SW-620; experiment: Growth inhibition of human SW620 cells after 48 hrs by sulforhodamine B protein assay; assay type: functional; settings: SW-620, 48 h; procedure, shortened: as §1
[20] = system: Calf thymus DNA; experiment: Binding affinity to calf thymus DNA assessed as enhancement constant by fluorescence spectroscopy; assay type: nucleic-acid assay; settings: Bos taurus
Procedure, shortened: (§4)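 Drug at a fixed 20 µM in 1 ml BPE buffer in a 10 mm quartz cuvette, titrated with CT-DNA at 10–200 µM base pairs. Excitation was set at each compound's own wavelength (276–319 nm). Constants came from Stern–Volmer plots of F0/F against CT-DNA concentration, with the slope taken as Ksv.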

[21] = system: Calf thymus DNA; experiment: Binding affinity to calf thymus DNA assessed as positive dichroic signal at phosphate/drug ratio by circular dichroism spectra; assay type: nucleic-acid assay; settings: Bos taurus
Procedure, shortened: (§5)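 Circular dichroism of drug at […] in 1 ml of 1 mM sodium cacodylate, pH 7.0, with or without CT-DNA at 10–200 µM. Phosphate/compound ratio ran from 0.4 to 8. The induced CD signal in the ligand absorption region was recorded.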

[22] = system: Calf thymus DNA; experiment: Binding affinity to calf thymus DNA assessed as quenching constant by fluorescence spectroscopy; assay type: nucleic-acid assay; settings: Bos taurus; procedure, shortened: as §4
[23] = system: HT-29; experiment: Cell cycle arrest in human HT-29 cells assessed as accumulation at G2/M phase after 24 hrs using PI staining by flow cytometry; assay type: functional, cell-based; procedure, shortened: as §3
[24] = system: Calf thymus DNA; experiment: Binding affinity to calf thymus DNA assessed as negative dichroic signal at phosphate/drug ratio by circular dichroism spectra; assay type: nucleic-acid assay; settings: Bos taurus; procedure, shortened: as §5

DNA topoisomerase 2-alpha (Homo sapiens), sequence (P11388 whole entry): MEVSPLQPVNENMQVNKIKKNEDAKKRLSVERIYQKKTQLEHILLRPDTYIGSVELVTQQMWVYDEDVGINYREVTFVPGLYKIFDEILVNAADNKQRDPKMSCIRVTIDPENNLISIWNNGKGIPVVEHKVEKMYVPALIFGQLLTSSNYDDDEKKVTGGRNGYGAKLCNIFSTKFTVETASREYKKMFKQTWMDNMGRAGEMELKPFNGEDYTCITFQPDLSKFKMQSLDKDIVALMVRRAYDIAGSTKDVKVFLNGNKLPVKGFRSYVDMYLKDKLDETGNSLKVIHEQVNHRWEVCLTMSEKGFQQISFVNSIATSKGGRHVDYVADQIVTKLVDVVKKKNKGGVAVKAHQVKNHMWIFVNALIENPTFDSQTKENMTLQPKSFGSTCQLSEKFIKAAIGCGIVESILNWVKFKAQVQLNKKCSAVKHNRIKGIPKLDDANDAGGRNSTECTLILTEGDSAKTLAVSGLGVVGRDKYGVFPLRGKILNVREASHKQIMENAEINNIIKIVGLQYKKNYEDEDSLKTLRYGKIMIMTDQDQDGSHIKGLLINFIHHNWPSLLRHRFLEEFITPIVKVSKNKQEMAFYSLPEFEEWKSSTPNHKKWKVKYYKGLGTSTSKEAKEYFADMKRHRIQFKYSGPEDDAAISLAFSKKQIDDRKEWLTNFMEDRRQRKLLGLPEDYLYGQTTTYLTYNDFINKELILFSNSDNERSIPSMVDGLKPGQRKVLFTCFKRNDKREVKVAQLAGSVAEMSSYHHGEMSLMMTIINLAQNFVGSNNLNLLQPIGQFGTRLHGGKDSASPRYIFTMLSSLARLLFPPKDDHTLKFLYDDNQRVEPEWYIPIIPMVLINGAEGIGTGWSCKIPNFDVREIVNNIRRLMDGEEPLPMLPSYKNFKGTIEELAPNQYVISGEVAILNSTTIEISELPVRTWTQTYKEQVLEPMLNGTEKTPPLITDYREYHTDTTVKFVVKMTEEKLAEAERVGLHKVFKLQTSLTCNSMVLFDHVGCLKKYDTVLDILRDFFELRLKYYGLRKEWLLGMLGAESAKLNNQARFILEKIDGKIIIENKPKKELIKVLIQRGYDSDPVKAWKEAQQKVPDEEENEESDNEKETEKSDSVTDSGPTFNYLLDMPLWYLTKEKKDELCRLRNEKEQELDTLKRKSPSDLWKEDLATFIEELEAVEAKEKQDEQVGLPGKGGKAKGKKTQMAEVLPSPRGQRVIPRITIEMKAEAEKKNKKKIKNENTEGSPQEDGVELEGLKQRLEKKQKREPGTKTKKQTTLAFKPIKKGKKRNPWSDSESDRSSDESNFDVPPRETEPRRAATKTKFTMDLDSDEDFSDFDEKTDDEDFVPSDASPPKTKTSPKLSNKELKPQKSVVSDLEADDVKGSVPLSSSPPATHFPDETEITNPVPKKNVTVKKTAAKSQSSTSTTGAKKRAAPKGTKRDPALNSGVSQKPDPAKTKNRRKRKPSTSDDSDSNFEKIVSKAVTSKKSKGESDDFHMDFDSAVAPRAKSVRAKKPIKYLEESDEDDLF

SMILES	Activity [1]	Activity [2]	Activity [3]	ΔTm [6] [°C]	GI50 [7] [nM]	ΔTm [8] [°C]	Activity [9]	ΔTm [10] [°C]	ΔTm [11] [°C]	Activity [12] [%]	ΔTm [13] [°C]	ΔTm [14] [°C]	Activity [15]	ΔTm [16] [°C]	ΔTm [18] [°C]	also measured
CN(C)CCNC(=O)c1cc2c3cc(Cl)ccc3[nH]c2c2ncccc12	Active	Active	Active	7.3	3200	6.1	Active	11.7	18.9	37	14.7	24.9	Active	1.5	7.4	GI50 ([4]; read-out: GI50): 1100 nM; GI50 ([4]; read-out: pGI50 (converted)): 1100 nM; GI50 ([5]; read-out: GI50): 1340 nM; GI50 ([5]; read-out: pGI50 (converted)): 1350 nM; GI50 ([17]; read-out: GI50): 2330 nM; GI50 ([17]; read-out: pGI50 (converted)): 2340 nM; GI50 ([19]; read-out: GI50): 1470 nM; GI50 ([19]; read-out: pGI50 (converted)): 1480 nM
CN(C)CCCNC(=O)c1cc2c3cc(Cl)ccc3[nH]c2c2ncccc12	Active	Active	Active	8.8	9230	6.1	Active	13.2	20.4	26.1	9.2	27.8	Active	3	7.4	Activity [20]: 4.84 ×10³ /M
CC[C@@]1(O)C(=O)OCc2c1cc1n(c2=O)Cc2cc3ccccc3nc2-1			Active													
CN(C)CCCNC(=O)c1cc2c3cc(Cl)ccc3[nH]c2c2ccncc12	Active			10.7	2200	10.3		13.9	22.7		17.3	28.3		3.6	6.6	Activity [21]: Active; KSV [22]: 9.95 ×10³ /M; Activity [23]: Active; Activity [24]: Active
